# Assays:
# B16F10 cells = test: cellular internalization in B16F10 cells; assay type: cell-based, mouse; settings: n = 3
# Huh-7 cells = test: cellular uptake in Huh-7 cells; assay type: cell-based, human; settings: n = 3
# Procedure, shortened: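 Huh-7 cells were seeded at 1×10^5 per well in DMEM/10% FBS. Radiolabeled tracer (740 KBq/1 mL medium) was added, with incubation at 37 or 4 °C for 5, 10, 20, 40, 60 and 80 min. Cells were washed three times with cold PBS and lysed in 0.5 M NaOH. Lysate radioactivity was gamma-counted.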
substance,measurement,setting,value
NODAGA-Ahx-CWRLRWHSPLKGM-OH [[^64Cu]CM-3],in vitro cellular internalization,B16F10 cells,weaker binding
same,in vitro cellular internalization,Huh-7 cells,weaker binding
